Where two headings read alike, the source gives them in different places.
Tests used:
CYP199A4 [1] = target: T1, CYP199A4 (Rhodopseudomonas palustris, UniProt Q2IU02); experiment: Hydrogen peroxide uncoupling, HRP/phenol/4-aminoantipyrine assay; assay type: biochemical, Rhodopseudomonas palustris HaA2; settings: WT CYP199A4, HRP assay
T1 sequence (Q2IU02 1-410): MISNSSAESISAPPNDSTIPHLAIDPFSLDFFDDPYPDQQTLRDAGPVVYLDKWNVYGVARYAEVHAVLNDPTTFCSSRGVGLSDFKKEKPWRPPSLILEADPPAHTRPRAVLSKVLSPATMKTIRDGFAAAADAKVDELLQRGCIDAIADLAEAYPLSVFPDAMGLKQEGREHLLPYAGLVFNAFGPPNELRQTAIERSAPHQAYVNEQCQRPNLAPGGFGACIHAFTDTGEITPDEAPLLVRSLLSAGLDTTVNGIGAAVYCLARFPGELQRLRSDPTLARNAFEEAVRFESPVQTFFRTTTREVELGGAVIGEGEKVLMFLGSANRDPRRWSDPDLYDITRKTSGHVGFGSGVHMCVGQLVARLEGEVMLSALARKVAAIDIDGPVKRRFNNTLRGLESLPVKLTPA
Procedure, shortened: (§1)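 Turnover run at 30 °C in oxygenated 50 mM Tris, pH 7.4, with 5 μM HaPux, 0.5 μM HaPuR and 0.5 μM CYP199A4 (WT or F298V). Started with substrate at 1 mM final. Product formation rate and coupling from quantified products. H2O2 by HRP/phenol/4-aminoantipyrine assay. Mean ±S.D., n≥3.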

CYP199A4 [2] = target: T1, CYP199A4; experiment: Spin state shift; assay type: binding, Rhodopseudomonas palustris HaA2; settings: WT CYP199A4, 50 mM Tris pH 7.4
Procedure, shortened: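 UV-visible spectra of CYP199A4 recorded at 30±0.5 °C after substrate addition. Percentage shift from low-spin to high-spin heme estimated to approximately ±5% by a previously described method.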

CYP199A4 [3] = target: T1, CYP199A4; experiment: Product distribution of enzyme-catalyzed oxidation by HPLC / GC-MS; assay type: biochemical, Rhodopseudomonas palustris HaA2
Procedure, shortened: (§2)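 Products of in vitro turnovers quantified by HPLC against product-standard calibrations. Sample: 132 μL reaction mix plus 2 μL of 10 mM 9-hydroxyfluorene in ethanol as internal standard (diphenylmethane for the isopropyl substrate), then 66 μL acetonitrile. Standards made by whole-cell E. coli oxidation or borohydride reduction, or estimated from the closest analogue. Derivatized samples identified by GC-MS on a DB-5 column.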

CYP199A4 [4] = target: T1, CYP199A4; experiment: Dissociation constant determination by substrate binding titration; design: species or system Rhodopseudomonas palustris HaA2; settings: WT CYP199A4, 50 mM Tris pH 7.4
Procedure, shortened: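 CYP199A4 at 0.5–1.5 μM in 50 mM Tris, pH 7.4, held at 30 °C. Substrate titrated in from 1, 10 or 100 mM ethanol stocks. Soret band peak-to-trough absorbance difference recorded over 700–250 nm. Percentage high-spin shift estimated to about ±5%. Kd fitted from the ΔA titration data.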

CYP199A4 [5] = target: T1, CYP199A4; experiment: In vitro NADH oxidation activity assay; assay type: biochemical, Rhodopseudomonas palustris HaA2; settings: for PFR (product formation rate): HaPuR:HaPux:CYP199A4 1:10:1, 0.5 μM CYP, 50 mM Tris pH 7.4; for Coupling (percentage of NADH utilized for the formation of products): WT CYP199A4
Procedure, shortened: as §1

CYP199A4 [6] = target: T1, CYP199A4; settings: WT CYP199A4; reported previously; cited from earlier work
CYP199A4 [7] = target: T1, CYP199A4; settings: WT CYP199A4; reported previously; cited from earlier work; remark: listed apart in the source
CYP199A4 [8] = target: T1, CYP199A4; settings: WT CYP199A4, cited from earlier work; for shift to the high‐spin form of ferric CYP199A4: ref 9c, 14, 17; for HS (%), change in the heme spin state from low‐spin to high‐spin upon addition of substrate: reported previously
F298V mutant of CYP199A4 [9] = experiment: Spin state shift assay with F298V mutant; assay type: binding, Rhodopseudomonas palustris HaA2
F298V mutant of CYP199A4 [10] = experiment: In vitro NADH oxidation activity assay with F298V mutant; assay type: biochemical, Rhodopseudomonas palustris HaA2
Procedure, shortened: as §1

F298V mutant of CYP199A4 [11] = experiment: Product distribution of oxidation by F298V mutant; assay type: biochemical, Rhodopseudomonas palustris HaA2
Procedure, shortened: as §2

[12] = WT CYP199A4, min^−1 abbreviates nmol.nmol‐CYP^−1.min^−1
[13] = listed as 4‐n‐propylbenzoic acid

| SMILES | HS (%), change in the heme spin state from low‐spin to high‐spin upon addition of substrate (CYP199A4 [2]) [%] | Kd (CYP199A4 [4]) [µM] | PFR (product formation rate) (CYP199A4 [5]) [nmol.nmol‐CYP^−1.min^−1] | Coupling (percentage of NADH utilized for the formation of products) (CYP199A4 [5]) [%] | product formation rate (CYP199A4 [5]; [12]) [min⁻¹] | epoxide further oxidation product, share of total products (CYP199A4 [3]; WT CYP199A4, in vitro turnover) [%] | Coupling (percentage of NADH utilized for the formation of products) (CYP199A4 [7]) [%] | NADH (frequency of NADH oxidation) (CYP199A4 [7]) [nmol.nmol‐CYP^−1.min^−1] | PFR (product formation rate) (CYP199A4 [7]) [nmol.nmol‐CYP^−1.min^−1] | shift to the high‐spin form of ferric CYP199A4 (CYP199A4 [8]) [%] | HS (%), change in the heme spin state from low‐spin to high‐spin upon addition of substrate (CYP199A4 [8]) [%] | other results |
| --- | --- | --- | --- | --- | --- | --- | --- | --- | --- | --- | --- | --- |
| O=C(O)c1ccc(C2CC2)cc1 [4‐cyclopropylBA, 4‐cyclopropylbenzoic acid] | ≥95 | 0.28 ± 0.02 | 170±22 | 45±5 | 170 | – | – | – | – | – | – | hydrogen peroxide uncoupling (CYP199A4 [1]): ≤ 2%; HS (%), change in the heme spin state from low‐spin to high‐spin upon addition of substrate (CYP199A4 [2]; listed as 4‐cyclopropylbenzoic acid): ≥ 95%; Cα–Cβ desaturation alkene product, share of total products (CYP199A4 [3]; WT CYP199A4, in vitro turnover): No desaturation was observed; NADH oxidation rate (CYP199A4 [5]; [12]): 383 min⁻¹ |
| CCc1ccc(C(=O)O)cc1 [4‐ethylBA, 4‐ethylbenzoic acid] | – | – | – | – | – | – | 64±4 | 812±7 | 525±88 | ≥ 95 | ≥95 | Kd (CYP199A4 [6]): 0.34 ± 0.02 µM |
| CCCc1ccc(C(=O)O)cc1 [4‐n‐propylBA, 4‐n‐propylbenzoic acid] | ≥95 | 0.54 ± 0.02 | 594±72 | 86±8 | – | 12 | – | – | – | – | – | shift to the high‐spin form (F298V mutant of CYP199A4 [9]): ≥ 95%; HS (%), change in the heme spin state from low‐spin to high‐spin upon addition of substrate (CYP199A4 [2]; [13]): ≥ 95%; NADH oxidation rate (F298V mutant of CYP199A4 [10]): 378 ± 5 min⁻¹; coupling efficiency (F298V mutant of CYP199A4 [10]): 71%; Cβ hydroxylation product 4‐(2‐hydroxypropyl)benzoic acid (F298V mutant of CYP199A4 [11]): almost none; metabolites arising from initial desaturation, share of total products (F298V mutant of CYP199A4 [11]): 73%; Coupling (percentage of NADH utilized for the formation of products) (CYP199A4 [5]; [13]): 86% |
| CC(C)(C)c1ccc(C(=O)O)cc1 [4‐t‐butylBA, 4‐t‐butylbenzoic acid] | – | – | – | – | – | – | 100±13 | 227±4 | 227±32 | ≥ 95 | ≥95 | – |
| CC(C)c1ccc(C(=O)O)cc1 [4‐isopropylBA, 4‐isopropylbenzoic acid] | – | – | – | – | – | – | 68±1 | 325±36 | 221±27 | ≥ 95 | ≥95 | Kd (CYP199A4 [6]): 0.29 ± 0.01 µM |

Now from value to compound, other results behind:

| HS (%), change in the heme spin state from low‐spin to high‐spin upon addition of substrate (CYP199A4 [2]) [%] | Kd (CYP199A4 [4]) [µM] | PFR (product formation rate) (CYP199A4 [5]) [nmol.nmol‐CYP^−1.min^−1] | Coupling (percentage of NADH utilized for the formation of products) (CYP199A4 [5]) [%] | product formation rate (CYP199A4 [5]; [12]) [min⁻¹] | epoxide further oxidation product, share of total products (CYP199A4 [3]; WT CYP199A4, in vitro turnover) [%] | SMILES | Coupling (percentage of NADH utilized for the formation of products) (CYP199A4 [7]) [%] | NADH (frequency of NADH oxidation) (CYP199A4 [7]) [nmol.nmol‐CYP^−1.min^−1] | PFR (product formation rate) (CYP199A4 [7]) [nmol.nmol‐CYP^−1.min^−1] | shift to the high‐spin form of ferric CYP199A4 (CYP199A4 [8]) [%] | HS (%), change in the heme spin state from low‐spin to high‐spin upon addition of substrate (CYP199A4 [8]) [%] | other results |
| --- | --- | --- | --- | --- | --- | --- | --- | --- | --- | --- | --- | --- |
| 90 | 0.39 ± 0.04 | 67±3 | 40±1 | 67 | 2 | CCCCc1ccc(C(=O)O)cc1 [4‐n‐butylBA, 4‐n‐butylbenzoic acid] | – | – | – | – | – | unidentified minor product, share of total products (CYP199A4 [3]; WT CYP199A4, HPLC): < 2%; Cα–Cβ desaturation alkene product, share of total products (CYP199A4 [3]; WT CYP199A4, in vitro turnover): 50%; Cβ hydroxylation product, share of total products (CYP199A4 [3]; WT CYP199A4, in vitro turnover): did not generate any detectable product |
| ≥95 | 0.16 ± 0.03 | 147±12 | 53±2 | 147 | 3 | CCCCCCCc1ccc(C(=O)O)cc1 [4‐n‐heptylBA, 4‐n‐heptylbenzoic acid] | – | – | – | – | – | Coupling (percentage of NADH utilized for the formation of products) (CYP199A4 [5]; listed as 4‐n‐heptylbenzoic acid): 53% |
| >95 | 0.59 ± 0.03 | 146±21 | 41±5 | 146 | – | CC(C)Cc1ccc(C(=O)O)cc1 [4‐isobutylBA, 4‐isobutylbenzoic acid] | – | – | – | – | – | – |

From paper PMC10100021 (Chemistry, an Asian Journal, 2022)
